Data from ChEMBL document CHEMBL3351537, “Design, synthesis and biological evaluation of 4-fluoropyrrolidine-2-carbonitrile and octahydrocyclopenta[b]pyrrole-2-carbonitrile derivatives as dipeptidyl peptidase IV inhibitors” (Eur J Med Chem, 2014).
Blank lines part the entries; values can stand above or below the molecule they belong to. Calls of active or inactive are those of the source. No cut-off for these calls is given here.

Key:
[1] = target: Dipeptidyl peptidase 2 (Homo sapiens, UniProt Q9UHL4); assay: Inhibition of DPP7 (unknown origin) expressed in baculovirus expression system using Nle-Pro-AMC as substrate by continuous fluorometric assay
[2] = target: Dipeptidyl peptidase 9 (Homo sapiens, UniProt Q86TI2); assay: Inhibition of DPP9 (unknown origin) expressed in baculovirus expression system using Ala-Pro-AMC as substrate by continuous fluorometric assay
Chain of Dipeptidyl peptidase 9 (Q86TI2 whole entry): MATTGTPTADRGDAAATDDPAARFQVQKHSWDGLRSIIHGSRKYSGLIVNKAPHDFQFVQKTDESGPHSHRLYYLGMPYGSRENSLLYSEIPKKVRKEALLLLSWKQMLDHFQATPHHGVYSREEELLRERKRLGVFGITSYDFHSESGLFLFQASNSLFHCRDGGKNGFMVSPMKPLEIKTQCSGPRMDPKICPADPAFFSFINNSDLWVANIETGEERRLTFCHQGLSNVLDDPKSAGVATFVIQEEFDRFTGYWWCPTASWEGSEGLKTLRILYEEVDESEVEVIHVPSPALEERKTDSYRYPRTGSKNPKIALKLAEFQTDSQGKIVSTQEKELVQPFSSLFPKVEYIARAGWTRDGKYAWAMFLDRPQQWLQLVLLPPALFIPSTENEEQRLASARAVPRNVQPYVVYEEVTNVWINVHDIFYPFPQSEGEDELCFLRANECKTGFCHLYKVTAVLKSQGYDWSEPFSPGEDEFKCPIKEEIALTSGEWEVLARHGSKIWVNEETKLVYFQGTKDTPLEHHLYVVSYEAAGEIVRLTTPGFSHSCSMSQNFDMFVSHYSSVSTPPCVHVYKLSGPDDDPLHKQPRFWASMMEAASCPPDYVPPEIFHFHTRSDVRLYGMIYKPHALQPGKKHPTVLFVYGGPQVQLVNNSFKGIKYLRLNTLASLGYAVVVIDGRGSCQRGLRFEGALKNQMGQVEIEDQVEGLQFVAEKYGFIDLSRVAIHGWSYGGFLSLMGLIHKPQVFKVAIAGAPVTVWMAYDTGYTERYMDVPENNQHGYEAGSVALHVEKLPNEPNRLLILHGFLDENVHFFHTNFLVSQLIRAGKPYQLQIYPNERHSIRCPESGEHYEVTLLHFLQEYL

[3] = target: T1, Prolyl endopeptidase FAP (Homo sapiens, UniProt Q12884); assay: Inhibition of FAP (unknown origin) expressed in baculovirus expression system using Nle-Pro-AMC as substrate by continuous fluorometric assay
T1 sequence (Q12884 whole entry): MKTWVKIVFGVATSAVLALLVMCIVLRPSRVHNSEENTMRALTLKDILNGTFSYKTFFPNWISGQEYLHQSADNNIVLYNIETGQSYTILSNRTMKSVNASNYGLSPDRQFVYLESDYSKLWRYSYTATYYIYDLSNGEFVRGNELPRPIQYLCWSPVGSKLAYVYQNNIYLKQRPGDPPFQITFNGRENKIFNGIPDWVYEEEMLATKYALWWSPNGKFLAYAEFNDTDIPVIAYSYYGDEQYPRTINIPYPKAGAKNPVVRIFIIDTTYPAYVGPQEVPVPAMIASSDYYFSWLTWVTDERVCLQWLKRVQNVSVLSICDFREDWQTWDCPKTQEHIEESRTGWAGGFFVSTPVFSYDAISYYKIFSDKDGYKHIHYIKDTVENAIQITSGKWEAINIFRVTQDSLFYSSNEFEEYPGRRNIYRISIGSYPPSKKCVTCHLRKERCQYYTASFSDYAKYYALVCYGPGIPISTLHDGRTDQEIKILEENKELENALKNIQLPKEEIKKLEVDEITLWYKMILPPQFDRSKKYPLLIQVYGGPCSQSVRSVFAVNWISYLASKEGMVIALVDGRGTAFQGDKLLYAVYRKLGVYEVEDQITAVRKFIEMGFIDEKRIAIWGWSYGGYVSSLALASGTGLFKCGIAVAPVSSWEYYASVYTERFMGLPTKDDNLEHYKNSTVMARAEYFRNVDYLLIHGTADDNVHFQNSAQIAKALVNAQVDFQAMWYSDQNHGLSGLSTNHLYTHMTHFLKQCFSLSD

[4] = target: Dipeptidyl peptidase 8 (Homo sapiens, UniProt Q6V1X1); assay: Inhibition of DPP8 (unknown origin) expressed in baculovirus expression system using Ala-Pro-AMC as substrate by continuous fluorometric assay
Chain of Dipeptidyl peptidase 8 (Q6V1X1 whole entry): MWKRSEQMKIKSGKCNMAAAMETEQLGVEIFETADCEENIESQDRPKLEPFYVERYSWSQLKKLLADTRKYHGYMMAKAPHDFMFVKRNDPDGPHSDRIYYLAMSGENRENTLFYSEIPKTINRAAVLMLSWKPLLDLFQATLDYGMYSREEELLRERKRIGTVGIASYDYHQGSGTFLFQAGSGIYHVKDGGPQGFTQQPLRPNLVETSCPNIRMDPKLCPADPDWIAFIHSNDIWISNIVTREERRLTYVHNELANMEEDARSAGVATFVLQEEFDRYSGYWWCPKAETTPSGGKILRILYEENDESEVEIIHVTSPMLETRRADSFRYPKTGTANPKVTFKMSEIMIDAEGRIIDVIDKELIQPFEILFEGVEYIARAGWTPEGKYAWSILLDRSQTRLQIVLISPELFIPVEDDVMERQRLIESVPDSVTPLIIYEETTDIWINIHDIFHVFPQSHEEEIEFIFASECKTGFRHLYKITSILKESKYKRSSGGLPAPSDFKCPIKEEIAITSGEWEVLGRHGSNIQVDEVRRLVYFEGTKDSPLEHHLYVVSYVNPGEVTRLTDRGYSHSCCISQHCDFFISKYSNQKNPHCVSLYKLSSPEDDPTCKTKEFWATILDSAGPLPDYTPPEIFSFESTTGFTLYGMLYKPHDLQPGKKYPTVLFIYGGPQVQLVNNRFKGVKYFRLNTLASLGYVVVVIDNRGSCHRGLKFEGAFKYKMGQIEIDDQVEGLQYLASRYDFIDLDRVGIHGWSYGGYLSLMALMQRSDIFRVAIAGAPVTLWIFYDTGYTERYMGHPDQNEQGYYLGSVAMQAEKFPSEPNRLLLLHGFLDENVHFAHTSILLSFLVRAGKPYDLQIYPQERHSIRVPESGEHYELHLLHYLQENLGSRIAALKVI

[5] = Cmax in Sprague-Dawley rat at 20 mg/kg, iv; type: ADME, organism-based; design: dose 20 mg/kg, route intravenous; conditions: in vivo
Outline: (§1)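 SD rats dosed orally or intravenously. Blood sampled after dosing and spun to plasma. Plasma deproteinized with methanol containing internal standard, centrifuged, supernatant diluted in methanol and centrifuged again. Compound levels measured by LC/MS/MS. PK parameters were derived from these plasma concentrations.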

[6] = system: Rattus norvegicus; assay: Oral bioavailability in Sprague-Dawley rat at 50 mg/kg; type: ADME, organism-based; conditions: in vivo; outline: as §1
[7] = system: Mus musculus; assay: Reduction in glucose excursion in ICR mouse compound administered as single dose measured at 15 mins post dose by oral glucose tolerance test; type: functional, organism-based
Outline: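 Fasted ICR mice (16 h) given a single oral dose, 5 or 15 mg/kg in 0.5% methylcellulose (10 mL/kg). Oral glucose challenge 2.5 g/kg given 30 min later. Blood glucose read at 0, 15, 30, 60, 90 and 120 min for AUC. Vehicle control included; mean ± SE, Student's t-test.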

[8] = target: T2, Voltage-gated inwardly rectifying potassium channel KCNH2 (Homo sapiens, UniProt Q12809); assay: Inhibition of human ERG expressed in CHO cells after 20 mins by thallium assay; type: cell-based
T2 sequence (Q12809 whole entry): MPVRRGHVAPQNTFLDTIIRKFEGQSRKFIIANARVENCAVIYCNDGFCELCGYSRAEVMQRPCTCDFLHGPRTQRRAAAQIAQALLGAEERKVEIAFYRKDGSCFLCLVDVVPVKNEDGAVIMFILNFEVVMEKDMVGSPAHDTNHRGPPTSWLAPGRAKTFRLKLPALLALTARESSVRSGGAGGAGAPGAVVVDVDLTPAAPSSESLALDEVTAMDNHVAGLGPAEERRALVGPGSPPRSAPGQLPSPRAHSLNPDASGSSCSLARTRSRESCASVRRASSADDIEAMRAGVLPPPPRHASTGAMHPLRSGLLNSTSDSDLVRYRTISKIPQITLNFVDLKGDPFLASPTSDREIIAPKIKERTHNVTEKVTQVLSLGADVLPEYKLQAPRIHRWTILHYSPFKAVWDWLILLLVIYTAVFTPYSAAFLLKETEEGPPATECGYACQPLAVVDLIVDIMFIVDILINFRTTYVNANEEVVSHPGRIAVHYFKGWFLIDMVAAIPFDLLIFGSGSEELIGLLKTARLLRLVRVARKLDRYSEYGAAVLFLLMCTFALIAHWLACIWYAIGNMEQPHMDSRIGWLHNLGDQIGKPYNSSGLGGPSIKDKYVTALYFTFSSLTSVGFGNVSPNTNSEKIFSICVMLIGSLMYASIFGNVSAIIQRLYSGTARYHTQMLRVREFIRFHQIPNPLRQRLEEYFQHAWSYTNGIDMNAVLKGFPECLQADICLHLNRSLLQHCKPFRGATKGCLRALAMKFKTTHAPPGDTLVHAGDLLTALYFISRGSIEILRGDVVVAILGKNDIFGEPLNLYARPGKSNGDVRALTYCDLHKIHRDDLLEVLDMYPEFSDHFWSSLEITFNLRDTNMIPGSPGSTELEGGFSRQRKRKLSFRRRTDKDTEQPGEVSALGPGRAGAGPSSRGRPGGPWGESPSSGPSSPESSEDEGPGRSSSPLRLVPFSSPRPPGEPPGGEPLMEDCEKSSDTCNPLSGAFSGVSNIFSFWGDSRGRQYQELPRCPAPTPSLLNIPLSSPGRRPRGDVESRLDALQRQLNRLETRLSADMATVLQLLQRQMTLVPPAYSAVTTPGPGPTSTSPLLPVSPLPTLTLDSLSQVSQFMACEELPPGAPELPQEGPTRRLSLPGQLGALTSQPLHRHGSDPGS
Outline: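 CHO-hERG-ZG cells grown with 100 μg/mL G418 and 100 μg/mL hygromycin B, then seeded and incubated 16–18 h at 37 °C. Cells held in loading buffer 90 min in the dark at RT, switched to assay buffer, and exposed to compound 20 min in the dark at RT. FluxOR thallium flux read on FDSS: baseline to 10 s, stimulus buffer added at 10 s, recording to 180 s.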

[9] = Mean residence time in Sprague-Dawley rat at 20 mg/kg, iv; type: ADME, organism-based; design: dose 20 mg/kg, route intravenous; conditions: in vivo; outline: as §1
[10] = Half life in Sprague-Dawley rat at 20 mg/kg, iv; type: ADME, organism-based; design: dose 20 mg/kg, route intravenous; conditions: in vivo; outline: as §1
[11] = Mean residence time in Sprague-Dawley rat at 50 mg/kg, po; type: ADME, organism-based; design: dose 50 mg/kg, route oral; conditions: in vivo; outline: as §1
[12] = system: Rattus norvegicus; assay: AUC (0 to infinity) in Sprague-Dawley rat at 20 mg/kg, iv; type: ADME, organism-based, Plasma; design: dose 20 mg/kg, route intravenous, time infinity; conditions: in vivo; outline: as §1
[13] = Half life in Sprague-Dawley rat at 50 mg/kg, po; type: ADME, organism-based; design: dose 50 mg/kg, route oral; conditions: in vivo; outline: as §1
[14] = system: Rattus norvegicus; assay: AUC (0 to infinity) in Sprague-Dawley rat at 50 mg/kg, po; type: ADME, organism-based, Plasma; design: time infinity, dose 50 mg/kg, route oral; conditions: in vivo; outline: as §1
[15] = Tmax in Sprague-Dawley rat at 50 mg/kg, po; type: ADME, organism-based; design: dose 50 mg/kg, route oral; conditions: in vivo; outline: as §1
[16] = target: Cytochrome P450 2C9 (Homo sapiens, UniProt P11712); assay: Inhibition of CYP2C9 (unknown origin); type: ADME
Chain of Cytochrome P450 2C9 (P11712 whole entry): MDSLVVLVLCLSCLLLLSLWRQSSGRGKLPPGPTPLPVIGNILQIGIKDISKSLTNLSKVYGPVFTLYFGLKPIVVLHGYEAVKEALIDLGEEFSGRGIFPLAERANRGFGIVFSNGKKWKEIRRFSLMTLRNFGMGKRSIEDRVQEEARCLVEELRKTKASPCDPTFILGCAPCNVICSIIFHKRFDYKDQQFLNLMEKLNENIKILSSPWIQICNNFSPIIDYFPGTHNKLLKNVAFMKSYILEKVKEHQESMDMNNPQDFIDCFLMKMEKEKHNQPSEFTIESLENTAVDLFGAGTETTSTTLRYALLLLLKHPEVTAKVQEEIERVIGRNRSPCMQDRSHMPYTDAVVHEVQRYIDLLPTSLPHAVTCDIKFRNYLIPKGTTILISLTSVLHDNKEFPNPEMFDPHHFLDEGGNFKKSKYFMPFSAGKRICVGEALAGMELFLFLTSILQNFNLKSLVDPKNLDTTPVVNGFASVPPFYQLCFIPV

[17] = AUC (0 to t) in Sprague-Dawley rat at 20 mg/kg, iv; type: ADME, organism-based; design: dose 20 mg/kg, route intravenous; conditions: plasma; outline: as §1
[18] = target: Cytochrome P450 3A4 (Homo sapiens, UniProt P08684); assay: Inhibition of CYP3A4 (unknown origin); type: ADME
Chain of Cytochrome P450 3A4 (P08684 whole entry): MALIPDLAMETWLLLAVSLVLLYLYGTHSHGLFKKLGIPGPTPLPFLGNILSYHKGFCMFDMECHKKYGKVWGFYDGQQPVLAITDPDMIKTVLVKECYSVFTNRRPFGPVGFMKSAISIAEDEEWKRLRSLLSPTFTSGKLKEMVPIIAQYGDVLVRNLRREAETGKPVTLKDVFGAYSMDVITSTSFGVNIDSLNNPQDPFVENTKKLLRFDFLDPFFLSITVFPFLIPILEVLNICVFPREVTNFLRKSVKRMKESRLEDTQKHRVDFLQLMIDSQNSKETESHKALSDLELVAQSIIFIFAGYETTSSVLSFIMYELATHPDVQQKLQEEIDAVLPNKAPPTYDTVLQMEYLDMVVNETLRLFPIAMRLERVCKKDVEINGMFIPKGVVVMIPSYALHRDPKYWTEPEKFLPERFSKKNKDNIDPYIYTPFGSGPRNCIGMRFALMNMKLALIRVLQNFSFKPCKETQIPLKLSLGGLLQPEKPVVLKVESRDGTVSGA

[19] = target: T2, Voltage-gated inwardly rectifying potassium channel KCNH2; assay: Inhibition of human ERG expressed in CHO cells after 20 mins by patch clamp assay; type: cell-based
[20] = Tmax in Sprague-Dawley rat at 20 mg/kg, iv; type: ADME, organism-based; design: dose 20 mg/kg, route intravenous; conditions: in vivo; outline: as §1
[21] = Cmax in Sprague-Dawley rat at 50 mg/kg, po; type: ADME, organism-based; design: dose 50 mg/kg, route oral; conditions: in vivo; outline: as §1
[22] = system: Rattus norvegicus; assay: Apparent clearance in Sprague-Dawley rat at 20 mg/kg, iv; type: ADME, organism-based; design: dose 20 mg/kg, route intravenous; conditions: in vivo; outline: as §1
[23] = AUC (0 to t) in Sprague-Dawley rat at 50 mg/kg, po; type: ADME, organism-based; design: dose 50 mg/kg, route oral; conditions: plasma; outline: as §1
[24] = system: Mus musculus; assay: Reduction in random blood glucose level in C57BKS db/db mouse at 15 mg/kg/day, po (Rvb =23.3 +/- 1.0 mM); type: functional
[25] = system: Rattus norvegicus; assay: Oral bioavailability in Sprague-Dawley rat at 20 mg/kg; type: ADME, organism-based; conditions: in vivo; outline: as §1
[26] = Half life in Sprague-Dawley rat at 10 mg/kg, iv; type: ADME, organism-based; design: dose 10 mg/kg, route intravenous; conditions: in vivo; outline: as §1
[27] = AUC (0 to t) in Sprague-Dawley rat at 20 mg/kg, po; type: ADME, organism-based; design: dose 20 mg/kg, route oral; conditions: plasma; outline: as §1
[28] = Cmax in Sprague-Dawley rat at 20 mg/kg, po; type: ADME, organism-based; design: dose 20 mg/kg, route oral; conditions: in vivo; outline: as §1
[29] = system: Mus musculus; assay: Reduction in free fatty acid in C57BKS db/db mouse at 15 mg/kg/day, po (reference value: 1.46 +/- 0.10 mM); type: functional
[30] = Apparent clearance in Sprague-Dawley rat at 10 mg/kg, iv; type: ADME, organism-based; design: dose 10 mg/kg, route intravenous; conditions: in vivo, read-out: CL(app) (converted); outline: as §1
[31] = AUC (0 to t) in Sprague-Dawley rat at 10 mg/kg, iv; type: ADME, organism-based; design: dose 10 mg/kg, route intravenous; conditions: plasma; outline: as §1
[32] = system: Mus musculus; assay: Reduction in fasting blood glucose level in C57BKS db/db mouse at 15 mg/kg/day, po (Rvb =23.0 +/- 1.0 mM); type: functional
[33] = Tmax in Sprague-Dawley rat at 10 mg/kg, iv; type: ADME, organism-based; design: dose 10 mg/kg, route intravenous; conditions: in vivo; outline: as §1
[34] = system: Rattus norvegicus; assay: AUC (0 to infinity) in Sprague-Dawley rat at 20 mg/kg, po; type: ADME, organism-based, Plasma; design: time infinity, dose 20 mg/kg, route oral; conditions: in vivo; outline: as §1
[35] = system: Mus musculus; assay: Reduction in total cholesterol content in C57BKS db/db mouse at 15 mg/kg/day, po; type: functional, organism-based
[36] = Cmax in Sprague-Dawley rat at 10 mg/kg, iv; type: ADME, organism-based; design: dose 10 mg/kg, route intravenous; conditions: in vivo; outline: as §1
[37] = Mean residence time in Sprague-Dawley rat at 10 mg/kg, iv; type: ADME, organism-based; design: dose 10 mg/kg, route intravenous; conditions: in vivo; outline: as §1
[38] = system: Mus musculus; assay: Reduction in plasma triglyceride content in C57BKS db/db mouse at 15 mg/kg/day, po (reference value: 1.01 +/- 0.09 mM); type: functional
[39] = Tmax in Sprague-Dawley rat at 20 mg/kg, po; type: ADME, organism-based; design: dose 20 mg/kg, route oral; conditions: in vivo; outline: as §1
[40] = Half life in Sprague-Dawley rat at 20 mg/kg, po; type: ADME, organism-based; design: dose 20 mg/kg, route oral; conditions: in vivo; outline: as §1
[41] = Mean residence time in Sprague-Dawley rat at 20 mg/kg, po; type: ADME, organism-based; design: dose 20 mg/kg, route oral; conditions: in vivo; outline: as §1
[42] = system: Rattus norvegicus; assay: AUC (0 to infinity) in Sprague-Dawley rat at 10 mg/kg, iv; type: ADME, organism-based, Plasma; design: time infinity, dose 10 mg/kg, route intravenous; conditions: in vivo; outline: as §1

IC50 [1]: Not Active
Structure (SMILES): N#C[C@@H]1C[C@@H]2CCC[C@@H]2N1C(=O)C[C@H](N)Cc1ccccc1Cl

IC50 [1]: Not Active | IC50 [2]: 108 µM | IC50 [3]: Not Active | IC50 [4]: Not Active
Structure (SMILES): N#C[C@@H]1C[C@@H]2CCC[C@@H]2N1C(=O)C[C@H](N)Cc1ccccc1

IC50 [1]: Not Active | IC50 [3]: Not Active
Structure (SMILES): N#C[C@@H]1C[C@@H]2CCC[C@@H]2N1C(=O)C[C@H](N)Cc1cccc(F)c1

Second part, the molecule before the results:

Structure (SMILES): N#C[C@@H]1C[C@@H]2CCC[C@@H]2N1C(=O)C[C@H](N)Cc1ccc(F)cc1
IC50 ([3]; read-out: IC50): 154 µM

Structure (SMILES): Cc1ccccc1C[C@@H](N)CC(=O)N1C[C@@H](F)C[C@H]1C#N
IC50 [1]: Not Active

Structure (SMILES): N#C[C@@H]1C[C@H](F)CN1C(=O)C[C@H](N)Cc1cc(F)c(F)cc1F
Cmax [5]: 2710 ng/mL | F [6]: 53.2% | Activity [7]: Dose-dependent effect | IC50 [8]: 97.7 µM | MRT [9]: 2.93 h | half-life [10]: 140 min | MRT [11]: 3.03 h | AUC [12]: 5870 ng/mL.hr | half-life [13]: 122 min | AUC [14]: 8935 ng·h/mL | Tmax [15]: 18 min | IC50 [16]: Not Active | AUC(0-t) [17]: 5840 ng·h/mL | IC50 [18]: 56.5 µM | IC50 [19]: > 40 µM | Tmax [20]: 18 min | Cmax [21]: 2690 ng/mL | CL(app) [22]: 3.42 L/h/kg | AUC(0-t) [23]: 8840 ng·h/mL

Structure (SMILES): N#C[C@@H]1C[C@@H]2CCC[C@@H]2N1C(=O)C[C@H](N)Cc1cc(F)c(F)cc1F
Activity [24]: 21.3 mM | F [25]: 22.8% | half-life [26]: 143 min | AUC(0-t) [27]: 2040 ng·h/mL | Activity [7]: Dose-dependent effect | Cmax [28]: 509 ng/mL | Activity [29]: 1.43 mEq/L | clearance [30]: 33.5 mL/min/kg | IC50 [8]: 55.3 µM | AUC(0-t) [31]: 4470 ng·h/mL | Activity [32]: 19.7 mM | Tmax [33]: 30 min | AUC [34]: 2360 ng/mL.hr | Activity [35]: inactive | Cmax [36]: 1120 ng/mL | IC50 [16]: Not Active | IC50 [18]: 2.25 µM | IC50 [19]: > 40 µM | MRT [37]: 2.71 h | Activity [38]: 0.85 mM | Tmax [39]: 30 min | half-life [40]: 164 min | MRT [41]: 2.81 h | AUC [42]: 4974 ng·h/mL
